In ChEMBL document CHEMBL3822380, “Simple avarone mimetics as selective agents against multidrug resistant cancer cells” (Eur J Med Chem, 2016):
≈ marks a conversion by molar mass, not a printed value. Calls of active or inactive are those of the source.

Legend:
[1] = tested on: NCI-H460; experiment: Induction of apoptosis in human NCI-H460 cells assessed as early apoptotic cells at 25 uM after 72 hrs by annexin-V/propidium iodide staining-based flow cytometric analysis (reference value: 0.3%); type: functional
[2] = tested on: Kocuria rhizophila; experiment: Antibacterial activity against Kocuria rhizophila ATCC 9341 by broth microdilution method; type: functional; conditions: DC2201
Procedure, shortened: (§1)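 Broth microdilution per NCCLS. Compounds dissolved in DMSO as 10 mg/mL stock, diluted in Mueller Hinton broth (bacteria) or Sabouraud dextrose broth (fungi). Amikacin served as the positive control for bacteria and nystatin for fungi.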

[3] = tested on: NCI-H460; experiment: Selectivity ratio of IC30/IC50 for human NCI-H460 cells to IC30/IC50 for multidrug resistant human NCI-H460 cells; type: functional
Procedure, shortened: (§2)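 Fold threshold of 1.5 used to call selectivity to cancer cells, resistance, or selectivity to MDR cells.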

[4] = tested on: HaCaT; experiment: Induction of superoxide anion generation in human HaCaT cells at 25 uM after 72 hrs by DHE staining-based flow cytometric analysis relative to control; type: cell-based
Procedure, shortened: (§3)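 Seeded as for cell death (50,000 or 100,000 cells/well), treated 72 h at 25 µM, with CDDP 5 µM as control. Adherent cells trypsinized and loaded with 1 µM DHE for 30 min at 37 °C in the dark, then washed twice in PBS. Flow cytometry at ex 488/em 585 nm (FL2-H). Mean fluorescence intensity corrected for autofluorescence and compared with untreated control.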

[5] = tested on: HaCaT; experiment: Cytotoxicity against human HaCaT cells after 72 hrs by MTT assay; type: cell-based; conditions: for IC50: Homo sapiens, HaCaT; for IC30: human, hacat
Procedure, shortened: (§4)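 Seeding in 96-well plates at 1000 (NCI-H460), 2000 (NCI-H460/R) or 4000 (HaCaT) cells/well, treated after 24 h for 72 h. MTT at 0.4 mg/mL final, 4 h at 37 °C. Formazan dissolved in DMSO, absorbance read at 540 nm. Inhibition % = (1 − A treated/A untreated)×100. IC30 and IC50 obtained by linear regression.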

[6] = tested on: Micrococcus luteus; experiment: Antibacterial activity against Micrococcus luteus ATCC 10240 by broth microdilution method; type: functional; procedure, shortened: as §1
[7] = tested on: NCI-H460; experiment: Cytotoxicity against multidrug resistant human NCI-H460 cells after 72 hrs by MTT assay; type: functional, cell-based; conditions: NCI-H460, 72 h; procedure, shortened: as §4
[8] = tested on: NCI-H460; experiment: Induction of mitochondrial membrane potential depolarization in multidrug resistant human NCI-H460 cells at 25 uM after 15 mins by JC1-staining-based flow cytometric analysis; type: functional, cell-based
Procedure, shortened: (§5)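 Cells treated with 25 µM compound, with CDDP 5 µM as control. Stained with JC-1 for 15 min at 37 °C in a CO2 incubator, washed twice in assay buffer and resuspended in PBS. Flow cytometry read red aggregate (FL2-H) versus green monomer (FL1-H) fluorescence. Live cells were also imaged by fluorescence microscopy.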

[9] = Selectivity ratio of IC30/IC50 for human HaCaT cells to IC30/IC50 for human NCI-H460 cells; type: ADME, cell-based; conditions: HaCaT cells versus NCI-H460 cells; procedure, shortened: as §2
[10] = tested on: Bacillus spizizenii; experiment: Antibacterial activity against Bacillus subtilis ATCC 6633 by broth microdilution method; type: functional; procedure, shortened: as §1
[11] = tested on: Aspergillus brasiliensis; experiment: Antifungal activity against Aspergillus brasiliensis ATCC 16404 by broth microdilution method; type: functional; procedure, shortened: as §1
[12] = tested on: NCI-H460; experiment: Induction of apoptosis in human NCI-H460 cells assessed as live cells at 25 uM after 72 hrs by annexin-V/propidium iodide staining-based flow cytometric analysis (reference value: 98.3%); type: functional
[13] = tested on: Proteus hauseri; experiment: Antibacterial activity against Proteus hauseri ATCC 13315 by broth microdilution method; type: functional; procedure, shortened: as §1
[14] = tested on: NCI-H460; experiment: Induction of apoptosis in multidrug resistant human NCI-H460 cells assessed as dead cells at 25 uM after 72 hrs by annexin-V/propidium iodide staining-based flow cytometric analysis (reference value: 1.5%); type: functional
[15] = tested on: Escherichia coli; experiment: Antibacterial activity against Escherichia coli ATCC 25922 by broth microdilution method; type: functional; procedure, shortened: as §1
[16] = tested on: NCI-H460; experiment: Induction of apoptosis in multidrug resistant human NCI-H460 cells assessed as early apoptotic cells at 25 uM after 72 hrs by annexin-V/propidium iodide staining-based flow cytometric analysis (reference value: 1.1%); type: functional
[17] = tested on: HaCaT; experiment: Induction of apoptosis in human HaCaT cells assessed as early apoptotic cells at 25 uM after 72 hrs by annexin-V/propidium iodide staining-based flow cytometric analysis (reference value: 0.2%); type: cell-based
[18] = tested on: NCI-H460; experiment: Induction of mitochondrial membrane potential depolarization in human NCI-H460 cells at 25 uM after 15 mins by JC1-staining-based flow cytometric analysis; type: functional, cell-based; procedure, shortened: as §5
[19] = tested on: HaCaT; experiment: Induction of apoptosis in human HaCaT cells assessed as dead cells at 25 uM after 72 hrs by annexin-V/propidium iodide staining-based flow cytometric analysis (reference value: 2.8%); type: cell-based
[20] = tested on: NCI-H460; experiment: Induction of apoptosis in human NCI-H460 cells assessed as dead cells at 25 uM after 72 hrs by annexin-V/propidium iodide staining-based flow cytometric analysis (reference value: 1.2%); type: functional
[21] = tested on: Staphylococcus aureus; experiment: Antibacterial activity against Staphylococcus aureus ATCC 6538 by broth microdilution method; type: functional; procedure, shortened: as §1
[22] = tested on: Pseudomonas aeruginosa; experiment: Antibacterial activity against Pseudomonas aeruginosa ATCC 9027 by broth microdilution method; type: functional; procedure, shortened: as §1
[23] = tested on: Micrococcus luteus; experiment: Antibacterial activity against Micrococcus luteus ATCC 4698 by broth microdilution method; type: functional; conditions: NCTC 2665; procedure, shortened: as §1
[24] = tested on: NCI-H460; experiment: Induction of apoptosis in human NCI-H460 cells assessed as late apoptotic/necrotic cells at 25 uM after 72 hrs by annexin-V/propidium iodide staining-based flow cytometric analysis (reference value: 0.2%); type: functional
[25] = tested on: HaCaT; experiment: Induction of mitochondrial membrane potential depolarization in human HaCaT cells at 25 uM after 15 mins by JC1-staining-based flow cytometric analysis; type: cell-based; conditions: 0.25 h; procedure, shortened: as §5
[26] = tested on: NCI-H460; experiment: Cytotoxicity against human NCI-H460 cells after 72 hrs by MTT assay; type: functional, cell-based; conditions: NCI-H460, 72 h; procedure, shortened: as §4
[27] = tested on: NCI-H460; experiment: Induction of apoptosis in multidrug resistant human NCI-H460 cells assessed as live cells at 25 uM after 72 hrs by annexin-V/propidium iodide staining-based flow cytometric analysis (reference value: 96.4%); type: functional
[28] = tested on: NCI-H460; experiment: Induction of superoxide anion generation in human NCI-H460 cells at 25 uM after 72 hrs by DHE staining-based flow cytometric analysis relative to control; type: functional, cell-based; procedure, shortened: as §3
[29] = tested on: NCI-H460; experiment: Induction of apoptosis in multidrug resistant human NCI-H460 cells assessed as late apoptotic/necrotic cells at 25 uM after 72 hrs by annexin-V/propidium iodide staining-based flow cytometric analysis (reference value: 1%); type: functional
[30] = Selectivity ratio of IC30/IC50 for human HaCaT cells to IC30/IC50 for multidrug resistant human NCI-H460 cells; type: ADME, cell-based; conditions: HaCaT cells versus multidrug resistant NCI-H460 cells; procedure, shortened: as §2
[31] = tested on: Clostridium sporogenes; experiment: Antibacterial activity against Clostridium sporogenes ATCC 19404 by broth microdilution method; type: functional; procedure, shortened: as §1
[32] = tested on: Salmonella enteritidis; experiment: Antibacterial activity against Salmonella enterica subsp. enterica serovar Enteritidis ATCC 13076 by broth microdilution method; type: functional; procedure, shortened: as §1
[33] = tested on: Candida albicans; experiment: Antifungal activity against Candida albicans ATCC 10231 by broth microdilution method; type: functional; procedure, shortened: as §1
[34] = tested on: NCI-H460; experiment: Induction of superoxide anion generation in multidrug resistant human NCI-H460 cells at 25 uM after 72 hrs by DHE staining-based flow cytometric analysis relative to control; type: functional, cell-based; procedure, shortened: as §3
[35] = tested on: HaCaT; experiment: Induction of apoptosis in human HaCaT cells assessed as late apoptotic/necrotic cells at 25 uM after 72 hrs by annexin-V/propidium iodide staining-based flow cytometric analysis (reference value: 0.2%); type: cell-based
[36] = tested on: Saccharomyces cerevisiae; experiment: Antifungal activity against Saccharomyces cerevisiae ATCC 9763 by broth microdilution method; type: functional; procedure, shortened: as §1
[37] = Induction of apoptosis in human HaCaT cells assessed as live cells at 25 uM after 72 hrs by annexin-V/propidium iodide staining-based flow cytometric analysis (reference value: 96.8%); type: cell-based; conditions: read-out: Activity
[38] = tested on: NCI-H460; experiment: Resistance index, ratio of IC30/IC50 for multidrug resistant human NCI-H460 cells to IC30/IC50 for human NCI-H460 cells; type: functional; procedure, shortened: as §2

SMILES | MIC [2] | IC50 [5] | IC30 [5] | MIC [6] | IC30 [7] | IC50 [7] | selectivity ratio [9] | MIC [10] | MIC [11] | MIC [13] | MIC [15] | MIC [21] | MIC [22] | MIC [23] | IC30 [26] | IC50 [26] | selectivity ratio [30] | MIC [31] | MIC [32] | MIC [33] | other results
CC(C)(C)C1=CC(=O)C=C(NCCc2ccccc2)C1=O | 17700 µM (≈ 5010 µg/mL) | 23 µM | 19 µM | 34 µM (≈ 9.63 µg/mL) | 3 µM | 6 µM | ≤ 1.5 | 4420 µM (≈ 1250 µg/mL) | 1110 µM (≈ 313 µg/mL) | 17700 µM (≈ 5010 µg/mL) | 9 µM (≈ 2.55 µg/mL) | 9 µM (≈ 2.55 µg/mL) | 4420 µM (≈ 1250 µg/mL) | 2210 µM (≈ 626 µg/mL) | 7 µM | 14 µM | ≤ 1.5 | 4420 µM (≈ 1250 µg/mL) | 4420 µM (≈ 1250 µg/mL) | 34 µM (≈ 9.63 µg/mL) | Activity [1]: 2.4%; selectivity ratio [3]: <=1.5; Activity [4]: Non-toxic; Activity [8]: Active; Activity [12]: 66.1%; Activity [14]: 40.3%; Activity [16]: 2%; Activity [17]: 4.1%; Activity [18]: Active; Activity [19]: 14.2%; Activity [20]: 22%; Activity [24]: 9.5%; Activity [25]: Non-toxic; Activity [27]: 45.9%; Activity [28]: inactive; Activity [29]: 11.8%; Activity [34]: Active; Activity [35]: 6.9%; MIC [36]: 34 µM (≈ 9.63 µg/mL); viability at 72 h, 25 µM [37]: 74.8%
CCCCNC1=CC(=O)C(C(C)(C)C)=CC1=O | 2470 µM (≈ 581 µg/mL) | > 100 µM | 50 µM | 38 µM (≈ 8.94 µg/mL) | 19 µM | 72 µM | ≤ 1.5 | 1240 µM (≈ 291 µg/mL) | 2460 µM (≈ 580 µg/mL) | 1240 µM (≈ 291 µg/mL) | 19 µM (≈ 4.47 µg/mL) | 38 µM (≈ 8.94 µg/mL) | 620 µM (≈ 146 µg/mL) | 2470 µM (≈ 581 µg/mL) | 5 µM | 36 µM | ≤ 1.5 | 1240 µM (≈ 291 µg/mL) | 620 µM (≈ 146 µg/mL) | 77 µM (≈ 18.1 µg/mL) | Ratio [38]: <=1.5; MIC [36]: 154 µM (≈ 36.2 µg/mL)
